The text below walks through data of ChEMBL document CHEMBL4400543, “Identification and Characterization of AES-135, a Hydroxamic Acid-Based HDAC Inhibitor That Prolongs Survival in an Orthotopic Mouse Model of Pancreatic Cancer” (J Med Chem, 2019).

Molecules are shown by their SMILES.

Series [1] can be described thus: Half life in ICR/CD1 mouse hepatocytes at 1 uM up to 120 mins by LC-MS/MS analysis. In kind it is ADME, cell-based, Hepatocyte. The conditions noted are these: 2 h.
In the next series the target is T1, Histone deacetylase 8 (Homo sapiens, UniProt Q9BY41).
T1 sequence (Q9BY41 whole entry): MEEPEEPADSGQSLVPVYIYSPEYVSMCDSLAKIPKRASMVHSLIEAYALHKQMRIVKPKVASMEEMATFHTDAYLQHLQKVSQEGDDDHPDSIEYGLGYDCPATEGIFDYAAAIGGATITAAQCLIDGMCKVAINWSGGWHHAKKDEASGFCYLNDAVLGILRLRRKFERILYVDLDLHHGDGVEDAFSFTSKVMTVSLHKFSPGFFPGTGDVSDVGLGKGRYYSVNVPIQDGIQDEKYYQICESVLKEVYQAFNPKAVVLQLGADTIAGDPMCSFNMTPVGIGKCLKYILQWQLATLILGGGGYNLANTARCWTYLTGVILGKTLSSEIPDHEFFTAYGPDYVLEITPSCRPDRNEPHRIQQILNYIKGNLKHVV
Briefly: Inhibition of recombinant human HDAC8 expressed in SF9 baculoviral system using FAM-labeled acetylated peptide as substrate by EMSA. The procedure, abridged:
(§1)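 Full-length recombinant human enzyme from an Sf9 baculovirus system, in 100 mM HEPES pH 7.5 with 25 mM KCl, 0.1% BSA, 0.01% Triton X-100 and 1% DMSO. Final enzyme was 0.5 nM for HDAC3, 60 nM for HDAC6 and 5.0 nM for HDAC8. FAM-acetylated peptide was 1 μM. The read-out was product/(substrate+product) by microfluidic mobility shift, with inhibition set against DMSO and no-enzyme controls (quadruplicate). Compounds were tested at 12 threefold-spaced concentrations, and IC50 came from a four-parameter sigmoid fit.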

The target of another series is Histone deacetylase 3 (Homo sapiens, UniProt O15379). Put plainly: Inhibition of recombinant human HDAC3 expressed in SF9 baculoviral system using FAM-labeled acetylated peptide as substrate by EMSA. In a few lines: as §1
Chain of Histone deacetylase 3 (O15379 whole entry): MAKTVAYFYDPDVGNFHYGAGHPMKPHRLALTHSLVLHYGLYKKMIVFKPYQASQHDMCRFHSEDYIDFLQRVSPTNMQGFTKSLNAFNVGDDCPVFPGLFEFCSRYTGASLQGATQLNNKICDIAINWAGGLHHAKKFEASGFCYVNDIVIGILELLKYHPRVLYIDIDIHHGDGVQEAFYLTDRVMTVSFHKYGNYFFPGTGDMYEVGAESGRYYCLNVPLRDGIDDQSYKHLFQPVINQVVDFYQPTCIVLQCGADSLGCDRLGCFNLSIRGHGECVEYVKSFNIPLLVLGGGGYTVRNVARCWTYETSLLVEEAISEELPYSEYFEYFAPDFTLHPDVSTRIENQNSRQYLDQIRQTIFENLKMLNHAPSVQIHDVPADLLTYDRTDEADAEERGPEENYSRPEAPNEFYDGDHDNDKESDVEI
On the technique in general: A gel shift assay detects complexes by their altered migration in electrophoresis.

Series [2] has as its target T2, Protein deacetylase HDAC6 (Homo sapiens, UniProt Q9UBN7).
T2 sequence (Q9UBN7 whole entry): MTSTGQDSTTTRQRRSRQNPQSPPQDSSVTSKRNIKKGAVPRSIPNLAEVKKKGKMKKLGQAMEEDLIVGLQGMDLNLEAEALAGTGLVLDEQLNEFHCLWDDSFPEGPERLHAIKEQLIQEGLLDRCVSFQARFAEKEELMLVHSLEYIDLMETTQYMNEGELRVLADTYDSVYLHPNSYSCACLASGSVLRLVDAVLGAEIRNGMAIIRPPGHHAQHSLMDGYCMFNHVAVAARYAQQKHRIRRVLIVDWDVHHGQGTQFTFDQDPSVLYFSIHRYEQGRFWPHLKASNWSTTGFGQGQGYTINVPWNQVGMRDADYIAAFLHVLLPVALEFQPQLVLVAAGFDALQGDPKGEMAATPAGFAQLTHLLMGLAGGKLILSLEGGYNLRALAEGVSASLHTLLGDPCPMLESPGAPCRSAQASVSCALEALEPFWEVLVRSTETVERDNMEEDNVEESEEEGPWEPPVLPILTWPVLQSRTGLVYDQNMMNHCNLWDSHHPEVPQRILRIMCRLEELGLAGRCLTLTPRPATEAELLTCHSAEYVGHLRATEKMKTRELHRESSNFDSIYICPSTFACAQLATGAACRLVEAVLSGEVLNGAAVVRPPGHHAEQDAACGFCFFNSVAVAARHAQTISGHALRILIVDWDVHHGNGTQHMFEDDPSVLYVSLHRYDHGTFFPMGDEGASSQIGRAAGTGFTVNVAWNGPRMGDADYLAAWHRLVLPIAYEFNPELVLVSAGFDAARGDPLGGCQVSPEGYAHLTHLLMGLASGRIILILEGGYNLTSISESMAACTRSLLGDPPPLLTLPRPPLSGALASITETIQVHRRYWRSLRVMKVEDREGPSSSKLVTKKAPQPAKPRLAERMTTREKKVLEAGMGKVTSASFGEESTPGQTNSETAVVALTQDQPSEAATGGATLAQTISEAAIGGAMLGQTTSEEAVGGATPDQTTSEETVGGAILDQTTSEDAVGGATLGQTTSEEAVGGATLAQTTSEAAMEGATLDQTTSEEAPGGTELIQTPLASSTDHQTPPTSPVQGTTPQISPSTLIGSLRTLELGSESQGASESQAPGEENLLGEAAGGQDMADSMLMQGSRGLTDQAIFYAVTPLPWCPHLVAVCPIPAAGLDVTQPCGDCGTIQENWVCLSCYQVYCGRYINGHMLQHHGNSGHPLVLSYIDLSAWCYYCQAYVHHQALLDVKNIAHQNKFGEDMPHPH
Briefly: Inhibition of recombinant human HDAC6 expressed in SF9 baculoviral system using FAM-labeled acetylated peptide as substrate by EMSA. The procedure, abridged: as §1

Series [3] in a line: Intrinsic clearance in ICR/CD1 mouse hepatocytes assessed per million cells at 1 uM up to 120 mins by LC-MS/MS analysis. The format is ADME, cell-based, Hepatocyte. The following applies: 2 h.
The target of another series is T3, Histone deacetylase 11 (Homo sapiens, UniProt Q96DB2).
T3 sequence (Q96DB2 whole entry): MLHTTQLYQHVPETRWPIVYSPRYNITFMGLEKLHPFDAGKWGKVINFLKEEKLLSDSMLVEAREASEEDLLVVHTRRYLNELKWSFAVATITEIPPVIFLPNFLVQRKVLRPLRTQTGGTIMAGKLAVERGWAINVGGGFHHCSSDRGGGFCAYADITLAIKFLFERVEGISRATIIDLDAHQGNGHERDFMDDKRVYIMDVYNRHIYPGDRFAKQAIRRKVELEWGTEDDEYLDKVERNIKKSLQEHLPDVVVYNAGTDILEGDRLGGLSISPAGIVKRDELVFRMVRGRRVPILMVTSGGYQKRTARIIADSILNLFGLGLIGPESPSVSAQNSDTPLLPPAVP
Briefly: Inhibition of recombinant human HDAC11 expressed in SF9 baculoviral system using FAM-labeled acetylated peptide as substrate by EMSA. The procedure, abridged:
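Full-length human HDAC11 (Sf9-expressed), 10 nM final, in 100 mM HEPES pH 7.5, 25 mM KCl, 0.1% BSA, 0.01% Triton X-100, 1% DMSO. FAM-acetylated peptide substrate at 100 μM, mobility-shift read-out. Product/(substrate + product) converted to % inhibition. IC50 from a four-parameter fit; dose-response spans 12 threefold dilutions from 30.0 μM.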

The nature of series [4]: Cytotoxicity against mouse KPC monolayer cells assessed as reduction in tumor spheroid intensity after 72 hrs by Alamar Blue assay. The format is functional, cell-based. The procedure, abridged:
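Monolayer proliferation of STR-authenticated, mycoplasma-checked patient-derived PDAC lines and mouse KPC cells. Plated at 2000 cells/well, treated 72 h, read by alamarBlue. At least triplicate, n = 3–5.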

In turn, `O=C(NO)c1ccc(N(Cc2ccc(C(F)(F)F)cc2)C(=O)CN(Cc2c(F)c(F)c(F)c(F)c2F)S(=O)(=O)c2ccc(F)cc2)cc1` returned a t1/2 in series [1] of 37.1 min. Besides, the IC50 (usually the point on the concentration scale where inhibition reaches its midpoint) is greater than 1000 nM on Histone deacetylase 8, greater than 1000 nM at Histone deacetylase 3, 86 nM in series [2] and 191 nM on Histone deacetylase 11. The compound further returned a CLH in series [3] of 37.4 µL/min.
With `Cc1[nH]c2ccccc2c1CCNCc1ccc(/C=C/C(=O)NO)cc1` [PANOBINOSTAT], in series [4], the concentration for half-maximal inhibition (IC50) came to 8500 nM.
Regarding `CC(C)(C)c1ccc(CN(C(=O)CN(Cc2ccccc2C(F)(F)F)S(=O)(=O)c2ccc(F)c(F)c2)c2ccc(C(=O)NO)cc2)cc1`, the half-inhibitory concentration (IC50) at Histone deacetylase 8 is greater than 1000 nM; at Histone deacetylase 3, greater than 1000 nM; in series [2], 362 nM; on Histone deacetylase 11, 254 nM.
Take `O=C(NO)c1ccc(N(Cc2ccc(C(F)(F)F)cc2)C(=O)CN(Cc2ccccc2C(F)(F)F)S(=O)(=O)c2ccc(F)c(F)c2)cc1`: the IC50 at Histone deacetylase 8 was greater than 1000 nM; on Histone deacetylase 3, greater than 1000 nM; in series [2] it was 188 nM; on Histone deacetylase 11, 396 nM.
Regarding `O=C(NO)c1ccc(N(Cc2ccc(C(F)(F)F)cc2)C(=O)CN(Cc2ccccc2C(F)(F)F)S(=O)(=O)c2ccc(F)cc2)cc1`, the 50% inhibitory concentration (IC50) is greater than 1000 nM at Histone deacetylase 8, greater than 1000 nM at Histone deacetylase 3, 93 nM in series [2] and 304 nM at Histone deacetylase 11.
Turning to `O=C(NO)c1ccc(N(Cc2ccc(C(F)(F)F)cc2)C(=O)CN(Cc2ccccc2C(F)(F)F)S(=O)(=O)c2ccc(F)cc2F)cc1`, the half-inhibitory concentration (IC50) is greater than 1000 nM on Histone deacetylase 8, greater than 1000 nM at Histone deacetylase 3, 151 nM in series [2] and 346 nM on Histone deacetylase 11.
With `CC(C)(C)c1ccc(CN(C(=O)CN(Cc2ccccc2C(F)(F)F)S(=O)(=O)c2ccc(F)cc2F)c2ccc(C(=O)NO)cc2)cc1`, the 50% inhibitory concentration (IC50) on Histone deacetylase 8 was greater than 1000 nM; at Histone deacetylase 3, greater than 1000 nM; in series [2], 289 nM; at Histone deacetylase 11 it was 288 nM.
As to `CC(C)(C)c1ccc(CN(C(=O)CN(Cc2ccccc2C(F)(F)F)S(=O)(=O)c2ccc(F)cc2)c2ccc(C(=O)NO)cc2)cc1`, the IC50 was greater than 1000 nM at Histone deacetylase 8, greater than 1000 nM at Histone deacetylase 3, 230 nM in series [2] and 253 nM on Histone deacetylase 11.
